Source: ChEMBL document CHEMBL1138907, “Synthesis, hydrolyses and dermal delivery of N-alkyl-N-alkyloxycarbonylaminomethyl (NANAOCAM) derivatives of phenol, imide and thiol containing drugs” (Bioorg Med Chem Lett, 2006)
Values after ≈ are worked out from the molar mass of the structure shown.

Columns and labels:
[1] = Half life of the compound; format: ADME
Method in brief: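 Hydrolysis in aqueous buffer, followed by UV absorbance in a cuvette at about 10^-5 M final substrate. For the phenol derivatives, runs were at 46 °C in pH 8.8 buffer because hydrolysis at 32 °C was too slow. Half-lives were taken from plots of log(A∞ − At), or its negative, versus time.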

[2] = Dissociation constant, pKa of the compound; format: physicochemical
[3] = Aqueous solubility of the compound; format: physicochemical; conditions: water
[4] = Ratio for partition coefficient, log K in IPM to buffer at pH 4; format: physicochemical; conditions: IPM/pH 4.0 buffer
[5] = Solubility in IPM; format: physicochemical

Row | SMILES | half-life [1] [h] | pKa [2] | solubility [3] [µM] | log K [4] | solubility ([5]; IPM, read-out: Solubility) [µM] | solubility [5] [µM]
1 | COC(=O)N(C)COc1ccc([N+](=O)[O-])cc1 | 0.367 | 7.14 | – | – | – | –
2 | COC(=O)N(C)Cn1cnc2c1c(=O)n(C)c(=O)n2C | 7 | 8.6 | 9330 (≈ 2620 µg/mL) | -0.04 | 2690 (≈ 757 µg/mL) | –
3 | COC(=O)N(C)COc1ccc(C(C)=O)cc1 | 3.15 | 8.05 | – | – | – | –
4 | COC(=O)N(COc1ccc([N+](=O)[O-])cc1)c1ccc(OC)cc1 | 6.67 | – | – | – | – | –
5 | CC(=O)Nc1ccc(O)cc1 [ACETAMINOPHEN] | – | – | 100000 (≈ 15100 µg/mL) | -1.72 | – | 1910 (≈ 289 µg/mL)
6 | COC(=O)N(C)COc1ccc(C=O)cc1 | 1.25 | 7.66 | – | – | – | –
7 | Cn1c(=O)c2[nH]cnc2n(C)c1=O.O [THEOPHYLLINE] | – | – | 46000 | -0.51 | 340 | –
8 | COC(=O)N(C)COC(=O)c1ccc(N(C)C)cc1 | 0.00367 | 5.03 | – | – | – | –
9 | COC(=O)N(C)CSc1[nH]cnc2ncnc1-2 | 0.317 | 7.5 | 1450 (≈ 367 µg/mL) | 0.03 | 1350 (≈ 342 µg/mL) | –
10 | COC(=O)c1ccc(OCN(C)C(=O)OC)cc1 | 4.83 | 8.47 | – | – | – | –
11 | COC(=O)N(C)COc1ccc(C#N)cc1 | 2.48 | 7.95 | – | – | – | –
12 | COC(=O)N(COc1ccc([N+](=O)[O-])cc1)c1ccccc1 | 8.65 | – | – | – | – | –
13 | COC(=O)N(C)COc1ccccc1C=O | 0.2 | 6.79 | – | – | – | –
14 | Sc1ncnc2nc[nH]c12 [MERCAPTOPURINE ANHYDROUS] | – | – | 1120 (≈ 170 µg/mL) | -1.75 | 20 (≈ 3.04 µg/mL) | –
15 | CCOC(=O)c1ccc(N(COc2ccc([N+](=O)[O-])cc2)C(=O)OC)cc1 | > 24 | – | – | – | – | –
16 | COC(=O)N(C)COc1ccc(NC(C)=O)cc1 | 60 | 9.5 | 45700 (≈ 11500 µg/mL) | -0.45 | 14100 (≈ 3560 µg/mL) | –
